Source: PubChem BioAssay (several laboratories)
Shown are actives, neighbours in structure and some others; about 3.2% of the full set was active somewhere.
DAX1 inh-1 = DAX1 (NR0B1) inhibitors on StAR promoter, primary screen, cell-based, luminescence, SF-1 (NR5A1), full-length DAX-1; HEK293T StAR-luciferase reporter, SF-1/DAX-1 repression relief; inhibition, % at 6.8 µM; 1.1% of 370,000 active; AID 652010, 2013;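 active = inhibition above the mean over all tested compounds plus 3 SD, cut at about 3.6% in these data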;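 note: 0% = DAX-1 cells with DMSO and 100% = cells lacking DAX-1 with DMSO; higher inhibition means more luminescence from relief of DAX-1 repression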
NR2E3 ag-1 = NR2E3 agonists in two-hybrid cells, primary screen, cell-based, luminescence, CHO-S, Gal4-NCOR/VP16-NR2E3. Photoreceptor-specific nuclear receptor (Homo sapiens), Q9Y5X4. luciferase. inhibition of corepressor binding, % at 3.98 µM. 0.35% of 360,000 active. AID 602229, 2012;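 active = inhibition above the mean of all tested compounds plus 3 SD, cut at about 70% in these data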;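 note: 0% = DMSO with NR2E3 transfected cells and 100% = cells lacking NR2E3 construct; higher means lower luciferase signal from less NR2E3 corepressor binding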
Target sequence (Q9Y5X4 whole entry, looked up, the tested form may be a part): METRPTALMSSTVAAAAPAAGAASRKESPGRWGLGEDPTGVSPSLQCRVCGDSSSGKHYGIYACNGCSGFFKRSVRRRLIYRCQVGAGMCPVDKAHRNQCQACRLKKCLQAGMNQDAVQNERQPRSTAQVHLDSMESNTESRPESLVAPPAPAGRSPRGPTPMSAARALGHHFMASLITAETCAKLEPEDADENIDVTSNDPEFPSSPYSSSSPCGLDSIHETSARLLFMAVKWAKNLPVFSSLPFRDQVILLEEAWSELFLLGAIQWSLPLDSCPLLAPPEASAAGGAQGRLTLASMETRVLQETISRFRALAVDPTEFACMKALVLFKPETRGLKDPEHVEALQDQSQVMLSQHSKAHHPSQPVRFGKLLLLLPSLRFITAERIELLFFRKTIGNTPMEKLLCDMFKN
SMARCA2 act = SMARCA2 (BRM) function activators, primary screen, cell-based, luminescence, high throughput. MG213 cells, MMTV-luciferase reporter, dexamethasone, overnight. activation, % at 9.1 µM. 1% of 370,000 active. AID 652017, 2013; in the data active = activation above about 7.8%;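 note: 0% = vehicle wells and 100% = reference activator wells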
JMJD2C inh = inhibitors of GASC-1 histone demethylase, primary screen, biochemical, fluorescence, DELFIA europium; GST-JMJD2C(1-420) H3K9me3 demethylation; 0.069% of 330,000 active; inhibition, % at 2.35 µM; AID 2099, 2009;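 active = more than half of a compound's replicate wells show inhibition beyond 50%, single wells judged on their own value; inconclusive = some, but no more than half, of replicates pass 50% inhibition; inactive = no replicate passes 50% inhibition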;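 note: signal counts dimethyl H3K9 product captured on neutravidin plate; 0% = median of DMSO wells and 100% = 0.3 times that DMSO median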
DAX1 inh-2 = DAX1 (NR0B1) inhibitors, primary screen, cell-based, HEK293, Gal4-DAX1, luciferase luminescence; HEK293 Gal4-DAX1 luciferase reporter; inhibition, % at 6.75 µM; 0.99% of 340,000 active; AID 504766, 2011;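 active = inhibition above the mean over all tested compounds plus 3 SD, cut at about 4.2% in these data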;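 note: 0% = DAX1-transfected cells with DMSO and 100% = empty-vector control cells with DMSO; inhibition shows as a rise in luminescence from relieved DAX1 repression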
Target sequence (P51843 207-470 limits assumed): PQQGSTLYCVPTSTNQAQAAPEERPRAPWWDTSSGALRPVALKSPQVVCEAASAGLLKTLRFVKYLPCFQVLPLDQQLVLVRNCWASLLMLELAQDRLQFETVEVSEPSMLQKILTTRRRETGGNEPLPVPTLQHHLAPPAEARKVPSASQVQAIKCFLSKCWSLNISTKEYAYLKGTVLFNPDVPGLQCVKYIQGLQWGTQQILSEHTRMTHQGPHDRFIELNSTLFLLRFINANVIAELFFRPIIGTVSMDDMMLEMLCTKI
NR2E3 ag-2 = inhibitors of NR2E3-RetCOR corepressor binding, primary screen, NR2E3 agonist project, biochemical, TR-FRET, GST-NR2E3, biotin-RetCOR | 1536-well | inhibition of corepressor binding, % at 4.78 µM | 0.12% of 320,000 active;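 active = percent inhibition above the cutoff of mean plus 3 SD of all tested compounds, set per screening campaign, cut at about 20% in these data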;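 note: 0% = DMSO wells and 100% = biotin wells as full block of FRET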
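Material: NR2E3–RetCOR corepressor complex / Incubation: Compound–protein incubation for 5 h at 4 °C / Dosing: compound at 4.8 µM, single dose / Detection: time-resolved FRET / Benchmarks: high control biotin, low control 0.6% DMSO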
SMARCA2 conf = SMARCA2 (BRM) function activators, confirmation, cell-based, luminescence, triplicate. shares compounds with SMARCA2 act. MG213 cells, MMTV-luciferase with dexamethasone, overnight; MG213 cells expressing E1A, Rb sequestered; DMSO wells 0%, reference activator 100%. activation, % at 9.1 µM. 30% of 3,500 active;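 active = activation above its plate's cutoff, the mean activation of tested wells plus 3 SD, cut at about 7.9% in these data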
VP16 Luc act = GAL4-VP16 luciferase reporter activation, counter-screen for SMARCA2 (BRM) activator project, cell-based, pG5luc, luminescence, high throughput; shares compounds with SMARCA2 act; 41% of 3,500 active; activation, % at 9.1 µM; AID 686939, 2013; HEK293 GAL4-VP16 pG5luc reporter; scaled: DMSO wells 0%, SAHA wells 100%;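 active = activation above the solvent-only control well mean plus 3 SD, averaged across control plates, cut at about 5.2% in these data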
Active calls of the source: *; ? = inconclusive; / = no result given.

SMILES	DAX1 inh-1	NR2E3 ag-1	SMARCA2 act	JMJD2C inh	DAX1 inh-2	NR2E3 ag-2	SMARCA2 conf	VP16 Luc act
Oc1ccc(C=Nc2ccccc2-c2nc3ccccc3[nH]2)c(O)c1	2	-58	4	-7	0	-3	/	/
CC(C)c1ccc(NC(=O)CSc2nnc(-c3ccco3)n2C)cc1	0	/	-2	/	/	/	/	/
COC(=O)C[C@H]1CC[C@@H]2[C@H](COc3ccc(NC(=O)c4cccc(F)c4)cc3C(=O)N2C)O1	0	/	-1	/	/	/	/	/
CNC(=O)c1cc2c(ccc3ccccc32)o1	0	-33	9.6*	-34	0	3	7	4
CCN(C1CCCCC1)S(=O)(=O)c1ccc(-n2cnnn2)c(C)c1	0	-30	9.3*	6	1	6	-4	2
Cc1ccc(-c2nc(N/N=C/c3ccccc3[N+](=O)[O-])c3ccccc3n2)cc1	1	-36	8.2*	16	2	4	2	8.2*
Clc1ccc(OCc2nn[nH]n2)cc1	0	-20	0	0	3	-1	/	/
C(=NN=C(NN=Cc1cccs1)NN=Cc1cccs1)c1cccs1	-3	7	12*	/	-1	/	-2	5
Cc1cccc(N=NC(=S)NNc2cccc(C)c2)c1	3.7*	-137	8.7*	/	2	/	3	9.1*
COc1ccc(N2CC(C(=O)Nc3ccc(S(=O)(=O)Nc4nc(C)cc(C)n4)cc3)CC2=O)cc1 (stereo not drawn)	-1	-11	9.4*	-5	0	0	-2	0
COc1cccc(NC(=O)C2CCOC2=O)c1 (stereo not drawn)	0	-7	-7	13	/	1	/	/
COC(=O)c1ccc(N=NN2CCCCC2)cc1	3	-86	12*	-21	2	3	4	11*
O=C(NCCO)C1(C(=O)C2CC2)CC(c2ccccn2)=NO1 (stereo not drawn)	1	/	-4	/	/	/	/	/
CCOC(=O)[C@@]12CCCC3=C1N(CCC3)C(=O)[C@H]2CC(=O)N1CCN(C(=O)C2CC2)CC1	0	/	-2	/	/	/	/	/
CCOC(=O)[C@]12CCCC=C1N(CCc1ccc(Cl)cc1)C(=O)[C@@H]2CC(=O)NCCC(C)C	0	/	-4	/	/	/	/	/
O/N=C/Cc1[nH]c2ccccc2c1-c1ccccc1	-1	-11	0	-2	2	-3	/	/
CN(CCc1ccccn1)C(=O)c1cccnc1Oc1ccccc1	0	-7	12*	-3	6.4*	0	-1	2
COc1ccccc1C(=O)COC(=O)c1ccc(-n2cnnn2)cc1	-1	-45	-1	23	-1	1	/	/
N/C(=N\OC(=O)Cc1ccc(-c2ccccc2)cc1)c1ccccn1	-1	3	0	4	0	0	/	/
O=C(NCc1ccc(F)cc1)c1c2c(nc3ccccc13)CCC2	4.5*	-43	9.4*	6	0	-1	3	2
CCCn1c(NCc2ccc(N(C)C)cc2)nc2ccccc21	1	-14	5	-3	0	-1	/	/
N#Cc1cc2c(nc1SCc1ccncc1)CCC2	1	-192	12*	7	1	4	3	5
Cc1csc(NC(=O)c2cccc(C)c2C)n1	0	-92	6	-6	1	-7	/	/
COc1cc(O)c2c(=O)c(-c3ccc(O[C@@H]4O[C@H](CO)[C@@H](O)[C@H](O)[C@H]4O)cc3)coc2c1	2	-45	8.8*	-2	2	/	13*	9.1*
CC(C)NC(=O)N[C@H]1C[C@@H]2O[C@H](CO)CC[C@@H]2O[C@@H]1CCc1ccc(-c2ccccc2F)cc1	0	/	0	/	/	/	/	/
SMILES	DAX1 inh-1	NR2E3 ag-1	SMARCA2 act	JMJD2C inh	DAX1 inh-2	NR2E3 ag-2	SMARCA2 conf	VP16 Luc act
CCCCNC(=O)C[C@@H]1C(=O)N(CCc2ccc(Cl)cc2)C2=CCCCC[C@]21C(=O)OC	-1	/	-1	/	/	/	/	/
CC(Cc1ccccc1)C(=O)Nc1ccc(Br)cc1 (stereo not drawn)	0	6	5	9	3	3	/	/
O=C(Oc1c(CN2CCOCC2)cc(Cl)c2cccnc12)c1ccccc1F	-1	47	39*	-2	-3	-1	13*	1
CC1(C(=O)OCC(=O)NC(=O)NCc2ccccc2)CC1(Cl)Cl (stereo not drawn)	1	3	0	-49	3	-1	/	/
COc1ccc(-c2cc(C(F)(F)F)nc(-n3cc(Cl)cn3)n2)cc1	0	-5	8.5*	10	0	5	2	0
CCN1Cc2nnn(Cc3ccccc3)c2-c2ccccc2S1(=O)=O	0	/	0	/	/	/	/	/
CCS(=O)(=O)c1ccc(O)c(NC(=O)COc2ccc(C)cc2)c1	0	-2	5	-11	0	-3	/	/
Nc1nc(COc2ccc(Cl)cc2)cs1	1	-88	10*	-3	1	4	5	4
CC(=NO)c1ccc2c(c1)Cc1cc([N+](=O)[O-])ccc1-2	2	-68	12*	/	2	/	8	5
COc1cccc(NC(=O)Nc2nnc(N3C(C)CCCC3C)s2)c1 (stereo not drawn)	1	-43	4	1	-2	3	/	/
ClCc1nnc(-c2cc3c(s2)CCCC3)o1	-1	-31	11*	-1	-1	/	-4	1
Cc1cc(C)nc(NS(=O)(=O)c2ccc(NC(=O)C3CC(=O)N(c4ccccc4)C3)cc2)n1 (stereo not drawn)	1	-6	8.2*	3	-1	1	-2	1
